The results in this text go back to ChEMBL document CHEMBL1145787, “Synthesis and structure-activity relationship of N-substituted 4-arylsulfonylpiperidine-4-hydroxamic acids as novel, orally active matrix metalloproteinase inhibitors for the treatment of osteoarthritis” (J Med Chem, 2003).

Experiment [1] is described as follows: In vivo inhibitory activity against Matrix metalloprotease enzyme by dialysis implant assay, value is relative to activity of CGS-27023 (69+/-2) at 25 mg/kg. po. Type of experiment: functional.
A short description of experiment [2]: In vivo inhibition of Matrix metalloprotease enzyme by Sponge-wrapped cartilage assay, value is relative to activity of CGS-27023 (27+/-2) at 25 mg/kg. po. bid. Type of experiment: functional.
Experiment [3] addresses Matrix metalloproteinase-9 (Homo sapiens, UniProt P14780). The experiment can be described thus: In vitro inhibitory activity against matrix metalloprotease-9.
A short description of experiment [4]: In vivo inhibitory activity against Matrix metalloprotease enzyme by dialysis implant assay, value is relative to activity of CGS-27023 (65+/-4) at 25 mg/kg. po. Type of experiment: functional.
The target in experiment [5] is T1, Disintegrin and metalloproteinase domain-containing protein 17 (Homo sapiens, UniProt P78536). The experiment can be described thus: In vitro inhibitory activity against tumor necrosis factor alpha converting enzyme (TACE).
T1 sequence (P78536 whole entry, the tested form may be a part): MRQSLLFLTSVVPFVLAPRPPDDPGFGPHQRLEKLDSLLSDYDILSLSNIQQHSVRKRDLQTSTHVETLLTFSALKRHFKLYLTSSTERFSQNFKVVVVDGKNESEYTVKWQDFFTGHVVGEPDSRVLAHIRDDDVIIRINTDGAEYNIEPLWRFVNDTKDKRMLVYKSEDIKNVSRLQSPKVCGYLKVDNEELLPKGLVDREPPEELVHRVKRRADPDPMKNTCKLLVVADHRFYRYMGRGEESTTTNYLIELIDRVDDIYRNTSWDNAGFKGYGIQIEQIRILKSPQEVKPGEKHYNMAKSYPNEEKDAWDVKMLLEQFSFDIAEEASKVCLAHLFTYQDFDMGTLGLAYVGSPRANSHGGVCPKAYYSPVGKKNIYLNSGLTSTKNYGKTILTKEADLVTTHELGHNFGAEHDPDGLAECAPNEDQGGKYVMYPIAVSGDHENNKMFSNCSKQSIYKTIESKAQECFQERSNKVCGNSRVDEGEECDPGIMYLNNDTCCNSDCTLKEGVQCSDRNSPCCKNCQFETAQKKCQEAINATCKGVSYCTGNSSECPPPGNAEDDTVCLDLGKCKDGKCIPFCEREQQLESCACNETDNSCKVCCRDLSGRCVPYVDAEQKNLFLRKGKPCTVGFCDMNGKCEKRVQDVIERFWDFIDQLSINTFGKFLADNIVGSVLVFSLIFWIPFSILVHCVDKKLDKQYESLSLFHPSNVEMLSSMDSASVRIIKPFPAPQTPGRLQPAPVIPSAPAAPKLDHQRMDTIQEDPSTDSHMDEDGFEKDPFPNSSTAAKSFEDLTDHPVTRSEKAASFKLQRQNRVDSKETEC
For experiment [6], the target named is T2, Interstitial collagenase (Homo sapiens) (UniProt P03956).
T2 sequence (whole entry): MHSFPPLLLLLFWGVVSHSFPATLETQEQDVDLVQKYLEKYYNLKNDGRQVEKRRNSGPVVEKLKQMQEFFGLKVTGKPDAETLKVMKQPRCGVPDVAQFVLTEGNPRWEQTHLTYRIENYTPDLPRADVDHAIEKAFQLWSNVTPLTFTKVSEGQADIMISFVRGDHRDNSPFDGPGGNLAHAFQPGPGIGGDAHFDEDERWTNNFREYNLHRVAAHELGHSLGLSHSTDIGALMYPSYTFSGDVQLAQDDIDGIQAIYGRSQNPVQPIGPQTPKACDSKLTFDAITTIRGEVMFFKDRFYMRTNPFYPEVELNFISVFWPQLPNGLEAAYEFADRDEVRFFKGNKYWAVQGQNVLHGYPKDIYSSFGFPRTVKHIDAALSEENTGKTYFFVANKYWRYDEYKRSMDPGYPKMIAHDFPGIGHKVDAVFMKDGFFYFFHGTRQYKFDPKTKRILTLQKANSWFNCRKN
The experiment can be described thus: Inhibition of Matrix metalloprotease-1 at 10 uM. In short, it runs like this:
(§1)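 Dose–response curves were not generated when inhibition was below 60% at 10 μM.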

The target of another experiment is T3, Interstitial collagenase (Homo sapiens, UniProt P03956).
T3 sequence (P03956 whole entry): T2 sequence (whole entry)
The experiment can be described thus: In vitro inhibitory activity against matrix metalloprotease-1.

Experiment [7] in a line: In vivo inhibitory activity against Matrix metalloprotease enzyme by dialysis implant assay, value is relative to activity of CGS-27023 (35+/-4) at 25 mg/kg. po. It is filed as functional.
A short description of experiment [8]: In vivo inhibition of Matrix metalloprotease enzyme by Sponge-wrapped cartilage assay, value is relative to activity of RS-130830 (43+/-3) at 25 mg/kg. po. bid. Type of experiment: functional.
For another experiment, the target named is Collagenase 3 (Homo sapiens, UniProt P45452).
Experiment [9] can be described thus: In vivo inhibitory activity against Matrix metalloprotease enzyme by dialysis implant assay, value is relative to activity of CGS-27023 (74+/-2) at 25 mg/kg. po. It is filed as functional.
The nature of experiment [10]: In vivo inhibitory activity against Matrix metalloprotease enzyme by dialysis implant assay, value is relative to activity of CGS-27023 (51+/-2) at 25 mg/kg. po. Type of experiment: functional.
Experiment [11] can be described thus: In vivo inhibition of Matrix metalloprotease enzyme by Sponge-wrapped cartilage assay, value is relative to activity of CGS-27023 (39+/-3) at 25 mg/kg. po. bid. Type of experiment: functional.
Experiment [12] addresses T1, Disintegrin and metalloproteinase domain-containing protein 17. In words: Inhibition of Tumor necrosis factor alpha converting enzyme (TACE) at 10 uM. In short, it runs like this: as §1
The nature of experiment [13]: In vivo inhibitory activity against Matrix metalloprotease enzyme by dialysis implant assay, value is relative to activity of CGS-27023 (35+/-3) at 25 mg/kg. po. It is filed as functional.
Experiment [14] is described as follows: In vivo inhibition of Matrix metalloprotease enzyme by Sponge-wrapped cartilage assay, value is relative to activity of RS-130830 (39+/-2) at 10 mg/kg. po. bid. It is filed as functional.
Experiment [15] in a line: In vivo inhibitory activity against Matrix metalloprotease enzyme by dialysis implant assay, value is relative to activity of CGS-27023 (73+/-3) at 25 mg/kg. po. It is filed as functional.
Experiment [16] can be described thus: In vivo inhibitory activity against Matrix metalloprotease enzyme by dialysis implant assay, value is relative to activity of CGS-27023 (58+/-2) at 25 mg/kg. po. Type of experiment: functional.
Experiment [17] in a line: In vivo inhibitory activity against Matrix metalloprotease enzyme by dialysis implant assay, value is relative to activity of CGS-27023 (54+/-2) at 25 mg/kg. po. Type of experiment: functional.
A short description of experiment [18]: In vivo inhibition of Matrix metalloprotease enzyme by Sponge-wrapped cartilage assay, value is relative to activity of CGS-27023 (25+/-4) at 25 mg/kg. po. bid. Type of experiment: functional.
Experiment [19] is described as follows: In vivo inhibitory activity against Matrix metalloprotease enzyme by dialysis implant assay, value is relative to activity of CGS-27023 (68+/-5) at 25 mg/kg. po. It is filed as functional.
A short description of experiment [20]: In vivo inhibitory activity against Matrix metalloprotease enzyme by dialysis implant assay, value is relative to activity of CGS-27023 (43+/-2) at 25 mg/kg. po. It is filed as functional.
A short description of experiment [21]: In vivo inhibition of Matrix metalloprotease enzyme by Sponge-wrapped cartilage assay, value is relative to activity of RS-130830 (40+/-2) at 10 mg/kg. po. bid. It is filed as functional.
Experiment [22] in a line: In vivo inhibitory activity against Matrix metalloprotease enzyme by dialysis implant assay, value is relative to activity of CGS-27023 (76+/-2) at 25 mg/kg. po. Type of experiment: functional.
The nature of experiment [23]: In vivo inhibition of Matrix metalloprotease enzyme by Sponge-wrapped cartilage assay, value is relative to activity of CGS-27023 (37+/-5) at 25 mg/kg. po. bid. Type of experiment: functional.
Experiment [24] can be described thus: In vivo inhibitory activity against Matrix metalloprotease enzyme by dialysis implant assay, value is relative to activity of CGS-27023 (38+/-3) at 25 mg/kg. po. It is filed as functional.

The structures appear in SMILES notation.

Matrix metalloproteinase-9, sequence (P14780 whole entry): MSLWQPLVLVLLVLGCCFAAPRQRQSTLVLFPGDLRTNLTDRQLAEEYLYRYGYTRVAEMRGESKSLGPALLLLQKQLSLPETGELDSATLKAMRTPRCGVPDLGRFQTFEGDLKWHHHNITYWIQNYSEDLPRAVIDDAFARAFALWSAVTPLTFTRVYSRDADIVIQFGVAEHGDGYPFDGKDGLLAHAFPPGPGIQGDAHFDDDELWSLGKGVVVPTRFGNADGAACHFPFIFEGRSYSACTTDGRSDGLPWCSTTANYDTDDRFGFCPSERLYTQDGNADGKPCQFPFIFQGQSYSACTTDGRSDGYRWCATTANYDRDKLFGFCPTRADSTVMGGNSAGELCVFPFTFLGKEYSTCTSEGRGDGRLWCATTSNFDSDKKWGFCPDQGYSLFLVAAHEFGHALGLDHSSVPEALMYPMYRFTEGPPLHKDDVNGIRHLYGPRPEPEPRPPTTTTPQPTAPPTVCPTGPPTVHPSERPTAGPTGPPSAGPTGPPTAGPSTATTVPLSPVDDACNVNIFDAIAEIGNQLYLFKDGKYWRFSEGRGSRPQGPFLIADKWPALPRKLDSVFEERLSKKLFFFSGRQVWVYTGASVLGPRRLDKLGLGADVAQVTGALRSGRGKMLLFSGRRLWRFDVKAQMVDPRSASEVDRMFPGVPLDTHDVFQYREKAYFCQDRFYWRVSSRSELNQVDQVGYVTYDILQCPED

Usually inhibition in vivo stands for the share of the control response that was lost under treatment. Read a high inhibition in vivo as strong suppression. As usually defined, the IC50 is the point on the concentration scale where inhibition reaches its midpoint. Read a low IC50 as higher potency. Consider `CCCCOc1ccc(S(=O)(=O)C2(C(=O)NO)CCN(CCCOc3ccccc3)CC2)cc1`, for which the inhibition in vivo at 25 mg/kg in experiment [1] came to 67%; in experiment [2], 17%. This compound had a half-inhibitory concentration (IC50) in [3] of 5 nM.

As for `CCCCOc1ccc(S(=O)(=O)C2(C(=O)NO)CCN(Cc3cccc(OCCN4CCOCC4)c3)CC2)cc1`, the inhibition in vivo at 25 mg/kg in [4] is 27%.

The term inhibition denotes the share of the control response that was lost under treatment. The low end stands for a weak effect, the high end for a strong effect. Consider `O=C(NO)C1(S(=O)(=O)c2ccc(OCc3ccccc3)cc2)CCN(Cc2ccccc2)CC1`, for which the IC50 in [5] is 416 nM; in [3], 3 nM; against Interstitial collagenase, 40 nM. This compound also had an inhibition in [6] of 48%. This compound came in with an inhibition in vivo at 25 mg/kg in [7] of 17%.

Turning to `CCCCOc1ccc(S(=O)(=O)C2(C(=O)NO)CCN(CCCC)CC2)cc1`, the inhibition in experiment [6] was found to be 50%. Further, the inhibition in vivo at 25 mg/kg in experiment [8] was 46%; in [9], 86%. For the same compound, on Collagenase 3, 2 nM corresponded to half-maximal inhibition (IC50).

For `CCCCOc1ccc(S(=O)(=O)C2(C(=O)NO)CCN(Cc3ccccc3)CC2)cc1`, the inhibition in vivo at 25 mg/kg in experiment [10] was determined as 80%; in [11], 53%. In addition, the IC50 amounted to 4 nM in experiment [3] and 1 nM against Collagenase 3.

For the compound `CCCCOc1ccc(S(=O)(=O)C2(C(=O)NO)CCN(Cc3ccc(F)cc3)CC2)cc1`, the inhibition in [12] stood at 39%. This compound had an inhibition in vivo at 25 mg/kg in experiment [13] of 48%. The compound further displayed an IC50 on Collagenase 3 of 5 nM.

As for `CCCCN1CCC(C(=O)NO)(S(=O)(=O)c2ccc(Oc3ccc(Cl)cc3)cc2)CC1`, the IC50 in [5] amounted to 301 nM; in [3] it was 1 nM; against Interstitial collagenase, 1070 nM; at Collagenase 3 it was 1 nM. The compound also returned an inhibition in vivo at 10 mg/kg in experiment [14] of 69%. Further, the inhibition in vivo at 25 mg/kg in experiment [15] is 93%.

Turning to `COc1ccc(S(=O)(=O)C2(C(=O)NO)CCN(C)CC2)cc1`, the inhibition in experiment [12] came out at 20%. Further, in experiment [16], at 25 mg/kg the inhibition in vivo was 36%.

With `CCCCOc1ccc(S(=O)(=O)C2(C(=O)NO)CCN(Cc3ccc(OC)cc3)CC2)cc1`, the inhibition in vivo at 25 mg/kg is 69% in experiment [17] and 17% in experiment [18]. Also, the values for the IC50 (in experiment [3]; on Collagenase 3) were 3 nM and 1 nM, respectively.

On to `COc1ccc(S(=O)(=O)C2(C(=O)NO)CCN(C(C)C)CC2)cc1`, for which the inhibition in [12] is 18%. In experiment [19], this compound came in with an inhibition in vivo at 25 mg/kg of 49%.

Consider `CCCCOc1ccc(S(=O)(=O)C2(C(=O)NO)CCN(C)CC2)cc1`, for which at 25 mg/kg the inhibition in vivo in experiment [20] was 64%. Besides, the IC50 turned out to be 10 nM in experiment [3] and 2 nM at Collagenase 3. In experiment [21], this compound displayed an inhibition in vivo at 10 mg/kg of 12%.

Turning to `COc1ccc(S(=O)(=O)C2(C(=O)NO)CCN(Cc3ccc(C)cc3)CC2)cc1`, the 50% inhibitory concentration (IC50) in experiment [3] amounted to 17 nM; on Collagenase 3, 2 nM. The compound further displayed an inhibition in vivo at 25 mg/kg in experiment [22] of 89%.

`COc1ccc(CN2CCC(C(=O)NO)(S(=O)(=O)c3ccc(OC)cc3)CC2)cc1`: the inhibition in vivo at 25 mg/kg came out at 75% in experiment [1] and 45% in experiment [23]. The half-maximal inhibitory concentration (IC50) against Collagenase 3 was determined as 2 nM.

In turn, `CCN1CCC(C(=O)NO)(S(=O)(=O)c2ccc(OC)cc2)CC1` yielded an inhibition in [12] of 25%. Further, 25 mg/kg produced 17% inhibition in vivo in [24].
